# In the library only some 3.5% were active in any assay of this set; here they are far more common.
# MrgX1 allo act: allosterically activates human MrgX1 receptor signaling; 310,000 tested, 0.63% active; Q96LB2; B-score at 10 µM; MrgX1-HEK293, Fluo-4 calcium flux, FDSS; active compounds read high; AID 588675;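 active = plate-corrected calcium response at least 3 library SD above typical, normal starting fluorescence, not activating the receptor alone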;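 note: compound read alongside a low EC10 to EC30 dose of BAM8-22 agonist; peak minus trough fluorescence over baseline measured at the second addition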
# Target sequence (Q96LB2 whole entry, looked up): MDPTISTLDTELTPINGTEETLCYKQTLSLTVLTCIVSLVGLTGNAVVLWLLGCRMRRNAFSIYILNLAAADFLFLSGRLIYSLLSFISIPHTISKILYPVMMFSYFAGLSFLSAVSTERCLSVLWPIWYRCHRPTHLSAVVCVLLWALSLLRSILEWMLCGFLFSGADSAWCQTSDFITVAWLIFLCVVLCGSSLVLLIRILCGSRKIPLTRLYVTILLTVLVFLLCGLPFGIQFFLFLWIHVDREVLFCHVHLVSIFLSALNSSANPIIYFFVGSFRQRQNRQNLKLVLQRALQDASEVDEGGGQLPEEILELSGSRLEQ
# MrgX1 ag: human MrgX1 receptor agonism, primary screen. B-score at 10 µM. 310,000 tested, 0.44% active. MrgX1-HEK293 cells, Fluo-4 calcium fluorescence, agonist mode; active compounds read high;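 active = calcium response B-score plate-corrected fluorescence ratio at least 3 library SD, with starting fluorescence B-score inside 5 SD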
#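 Material: MrgX1-expressing HEK293 cells / Dosing: compound as first of three additions / Incubation: overnight seeding, then 1 h dark dye loading / Signal: Fluo-4 NW calcium fluorescence / Evaluation: B-scored fluorescence response ratio / Benchmarks: positive and negative control wells on each plate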
# RGS4 pot: potentiators or activators of RGS4; HEK293 M3R/inducible RGS4, carbachol calcium flux Fluo4; active compounds read low; B-score at 10 µM; 310,000 tested, 0.92% active; AID 463111;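 active = B-score of the integrated calcium signal more than 4 SD below the library mean, with starting fluorescence not abnormally high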;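 note: negative B-score means reduced calcium response which marks RGS4 activation or potentiation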
#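 Assay system: HEK293 FlpIn-TREx cells, stable M3R, doxycycline-inducible RGS4 / Probe or stimulus: carbachol, ECmax concentration / Times: overnight RGS4 induction, 30 min dye load 37 °C, 20 min compound RT / Signal: kinetic calcium fluorescence imaging with Fluo4-AM dye, 2 µM / Measure: Agonist-evoked peak-minus-minimum fluorescence over baseline, integrated ratio, B score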
# RGS4 block: human RGS4 inhibition. 310,000 tested, 0.45% active. B-score at 10 µM. HEK293 M3R/RGS4 inducible, Fluo-4 calcium flux; active compounds read high; triggered by carbachol at its EC20. P49798;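 active = B-score, a plate-corrected calcium signal, over three deviations above library mean, with baseline fluorescence within five deviations of library mean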;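 note: RGS4 expression induced by doxycycline in cells with stable M3 receptor; B-score is computed from the integrated fluorescence ratio over baseline after carbachol; higher B-score means a larger calcium signal and so more RGS4 inhibition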
# Target sequence (P49798 whole entry, looked up): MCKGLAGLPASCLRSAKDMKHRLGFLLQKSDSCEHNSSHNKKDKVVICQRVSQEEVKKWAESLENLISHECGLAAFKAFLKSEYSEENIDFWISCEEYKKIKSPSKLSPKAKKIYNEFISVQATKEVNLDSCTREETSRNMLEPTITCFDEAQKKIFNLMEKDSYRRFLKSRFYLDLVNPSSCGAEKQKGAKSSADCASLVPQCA
# MrgX1 antag: human MrgX1 receptor antagonism, primary screen | Q96LB2 | MRGX1-HEK293 calcium flux, Fluo-4, BAM8-22 antagonism; active compounds read low | B-score at 10 µM | 310,000 tested, 1.3% active | AID 588676;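 active = calcium-response B-score plate-corrected more than 3 library SD below zero, starting fluorescence within 5 deviations, no agonist response on first addition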;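 note: peak minus trough fluorescence over baseline after final BAM8-22 challenge near maximal dose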
# RGS4 activ val: confirmation of RGS4 activators; shares compounds with RGS4 pot; HEK293 M3R/RGS4 inducible, carbachol calcium flux Fluo4; inhibition, % at 10 µM; 1,100 tested, 89% active; AID 602282;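 active = inhibition above 3 SD of the buffer control wells, cut at about 41% in these data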;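 note: signal is the integrated peak-minus-minimum Fluo4 fluorescence over baseline ratio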
# RGS4 act ctr: RGS4 activator counter-screen hit in non-induced cells; shares compounds with RGS4 pot; inhibition, % at 10 µM; 1,100 tested, 82% active; HEK293 M3R non-induced RGS4, Fluo4 calcium flux; after carbachol challenge at its EC90; AID 602283;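 active = inhibition exceeding 3 SD of buffer-only control wells, cut at about 26% in these data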;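 note: percent drop in integrated peak-minus-baseline over baseline Fluo4 ratio after carbachol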
# A number is an active result; - = inactive; . = no result shown.
SMILES,MrgX1 allo act,MrgX1 ag,RGS4 pot,RGS4 block,MrgX1 antag,RGS4 activ val,RGS4 act ctr
COc1ccc(C(=O)C2CCCN(Cc3nc4ccccc4nc3C)C2)cc1OC (configuration not stated),-,-,-,-,-,.,.
CCOc1ccccc1Nc1ncccc1C(=O)O,-,-,-,-,-,.,.
COc1ccccc1N1CCN(Cc2cc(=O)c(OCC#N)co2)CC1,-,-,-,-,-,.,.
Nc1ccc(-c2nc3ccc([N+](=O)[O-])cc3[nH]2)cc1,-,-,-,-,-,.,.
Cc1nnc(SCC(=O)NC(=O)NC(C)C)s1,-,-,-,-,-,.,.
COc1cc(NC(=O)Nc2cccc(Cl)c2)c(OC)cc1NC(=O)CN1CCCCC1,-,-,-11,-,-,38,-
COCCCNC(=O)CCC(=O)NNc1nc2ccccc2c2nc(C)nn12,-,-,-,-,-,.,.
COCCn1c(-c2ccc(Br)cc2)nc2oc3cc(OC)ccc3c(=O)c2c1=O,-,-,-8.3,-,-,-,-
O=c1c2c(nc3n1CCCCC3)-c1ccccc1CC21CCCC1,-,-,-11,-,-,93,94
COc1ccc(-c2cc(C(=O)N(C)CC(=O)Nc3cccc(F)c3)c3ccccc3n2)cc1,-,-,-8.2,-,-,70,28
Cc1cccc2nc(COc3ccc(Cl)c4cccnc34)cn12,-,-,-10,-,-,-,84
CCOC(=O)c1ccc(Nc2cc(C)nc(C)c2C(=O)OCC)cc1,-,-,-8.4,-,-,58,84
O=C1CCC(C(=O)N2CCc3c(Cl)cccc3C2)CN1CCCN1CCOCC1 (configuration not stated),-,-,-,-,-,.,.
CCOc1ccc2nc(NC(=O)C3(C)CC3(Br)Br)sc2c1 (configuration not stated),-,-,-8.1,-,-,68,84
Cc1ccc(CNC(=O)Nc2ccccc2)n1C,-,-,-,-,-,.,.
CCN(CC(=O)Nc1c(F)cccc1F)C(=O)c1cc(-c2cccs2)nn1-c1ccccc1,-,-,-9.4,-,-,52,84
Cc1nc(Nc2ccc(Cl)cc2Cl)sc1C(=O)Nc1ccccc1,-,-,-,-,-,.,.
Cn1cc(CCC(=O)NCCCc2ccccc2)c2ccccc21,-,-,-,-,-,.,.
C=CCn1c(=NC(=O)c2cccc(N3C(=O)CCC3=O)c2)sc2cccc(OC)c21,-,-,-10,-,-,92,73
Cc1cc(OC(=O)c2ccccc2C)c([N+](=O)[O-])c(=O)[nH]1,-,-,-,-,-,.,.
O=C1C=C(N2CCCCCC2)C2(CCCCC2)O1,-,-,-8.4,-,-,66,-
Oc1ccccc1-c1nc(NC2CCCC2)c2ccccc2n1,-,-,-7.8,-,-,74,59
CCOc1ccc(-n2cc(-c3ccccc3)c3c(N4CCOCC4)ncnc32)cc1,-,-,-8.2,-,-,62,-
COc1ccc(Cl)cc1C(=O)OCC(=O)N(C)CC(=O)Nc1ccc(F)cc1,-,-,-,-,-,.,.
COc1ccc(NC(=O)CN(C)C(=O)c2cc(-c3ccccc3)nc3ccccc23)cc1,-,-,-8.4,-,-,48,-
SMILES,MrgX1 allo act,MrgX1 ag,RGS4 pot,RGS4 block,MrgX1 antag,RGS4 activ val,RGS4 act ctr
CCCCS(=O)(=O)N1CCCC(C(=O)Oc2ccc(Cl)cc2)C1 (configuration not stated),-,-,-,-,-,.,.
CN(C)S(=O)(=O)c1cccc(C(=O)Nc2ccc(S(=O)(=O)N3CCCC3)cc2)c1,-,-,-7.9,-,-,70,84
COc1ccc(NC(=O)CN(C)C(=O)c2cc(-c3ccc(OC)cc3)nc3ccccc23)cc1,-,-,-8.1,-,-,54,84
Cc1ccc([C@@H]2CC=C(C(=O)O)[C@H](c3ccc(F)cc3)N2S(=O)(=O)c2ccc(C)cc2)cc1,-,-,.,.,-,.,.
Cc1cc2c3c([nH]c2cc1S(=O)(=O)NCCCOC(C)C)CC(C)(C)CC3=O,-,-,-,-,-,.,.
CNc1nnc(-c2ccncc2)s1,-,-,-,-,-,.,.
CNS(=O)(=O)c1cccc(C(=O)OCc2cc(Cl)cc3c2OCOC3)c1,-,-,-8.6,-,-,-,-
COc1cccc(/C=N/NC(=O)CSc2nnc(C)n2-c2ccccc2)c1OC,-,-,-,-,-,.,.
O=S(=O)(c1ccc(Br)s1)N1CCN(Cc2ccc3c(c2)OCO3)CC1,-,-,-9.3,-,-,90,86
COc1cc(/C=N/N2CCN(Cc3ccccc3)CC2)cc(OC)c1OC(C)=O,-,-,-,-,-,.,.
CCC(C)[C@H](NC(=O)NC1CCCc2ccccc21)C(=O)OC (some centres not stated),-,-,-8.3,-,-,-,-
Cc1cccc(N2CCN(C(=O)c3ccc(Cl)c(NC4=NC5CS(=O)(=O)CC5S4)c3)CC2C)c1 (configuration not stated),-,-,-8.5,-,-,-,-
O=C(c1cc(-c2cccc(Cl)c2)nc2ccccc12)N1CCN(c2ccccn2)CC1,-,-,-8.4,-,-,56,-
COc1ccccc1NS(=O)(=O)c1ccc(C)c(C(N)=O)c1,-,-,-,-,-,.,.
CCOC(=O)Cn1c(-c2ccccc2)cc(SC)c(C#N)c1=O,-,-,-9.2,-,-,90,79
COC(=O)c1cc2ccsc2n1Cc1cc(=O)n2ccccc2n1,-,-,-10,-,-,90,63
Cc1ccc(C2NC(=O)NC(O)(C(F)(F)F)C2C(=O)c2ccccc2)o1 (configuration not stated),-,-,-,-,-,.,.
CC(C)N(CC#CC(O)(c1ccccc1)c1ccccc1)CCO,-,-,-8.6,-,-,91,52
CN(CC#CC(O)(c1ccccc1)c1ccccc1)C(C)(C)C,-,-,-10,-,-,94,91
CCOC(=O)C1CCCN(C(=O)c2cc3c(C)nc4ccccc4c3o2)C1 (configuration not stated),-,-,-9.2,-,-,82,61
Cc1ccc(C(=O)CSc2nnc(-c3ccco3)n2C)cc1,-,-,-,-,-,.,.
COc1ccc(C(=O)C2CCCN(C3Cc4ccccc4C3)C2)cc1OC (configuration not stated),-,-,-8.6,-,-,86,46
CC(CN1CCCCC1)OC(=O)c1ccc2c(c1)OCCO2 (configuration not stated),-,-,-11,-,-,68,33
CCOc1ccc(OCC)c(NC(=O)c2nnn(CC(=O)Nc3cc(C)cc(C)c3)c2N)c1,-,-,-,-,-,.,.
CCC[C@@H](NS(=O)(=O)c1ccc(C)cc1)C(=O)Oc1ccc2c3c(c(=O)oc2c1)CCC3,-,-,-7.6,-,-,92,71
O=C(CN1C(=O)NC2(CCCC2)C1=O)N1CCN(c2cccc(C(F)(F)F)c2)CC1,-,-,-,-,-,.,.
CC(C)c1ccc(C(C)NC(=S)NC2CCCCC2)cc1 (configuration not stated),-,-,-,-,-,.,.
O=C(COC(=O)c1ccc(O)cc1)NCCCc1ccccc1,.,.,-,-,.,.,.
